HEK293 NFkB inh – lowers PMA/ionomycin-induced NF-kB signal in HEK293 cells; AID 465; actives 0.21% (n = 62,000); HEK-293 NF-kB luciferase reporter, luminescence; inhibition, % at 3 µM;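 active = inhibition above the mean of all tested compounds plus 3 SD, cut at about 40% in these data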;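 note: 0% = stimulated DMSO wells and 100% = 10 µM reference inhibitor 5653914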
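Reagent: PMA plus ionomycin mix as NF-kB-activating stimulus. Assay system: NF-kB luciferase reporter HEK-293 cells. Technique: luminescence from luciferase substrate reagent. Incubation: 1 h compound pre-incubation, 16 h PMA/ionomycin at 37 °C. Benchmarks: DMSO only as uninhibited control, 10 µM reference inhibitor as full inhibition. Repeats: tested once.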
SK-BR-3 tox 24h – SK-BR-3 proliferation inhibitors | SK-BR-3 viability, CellTiter-Glo ATP luminescence, 24 h; hits give low values | viability, % at 10 µM | actives 0.47% (n = 41,000) | AID 847;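 active = viability at or below the median of all test compounds minus 3 SD, in both replicates if run twice, cut at about 45% in these data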;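 note: 100% = median untreated cell wells and 0% = median positive control drug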
HTR1E agonist – activates the human 5-HT1E serotonin receptor; activation, % at 6 µM; CHO 5-HT1E Ga15 NFAT-bla reporter, FRET; 0% DMSO wells, 100% control agonist wells; P28566; AID 574; actives 0.69% (n = 65,000);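 active = activation above a set limit, the screen-wide mean activation plus 3 SD, cut at about 8.5% in these data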;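 note: 100% = positive control agonist at 1 µM giving full maximal response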
HTR1A agonist – activates the human 5-HT1a serotonin receptor; P08908; CHO 5-HT1a Ga15 NFAT-bla reporter, FRET ratio; 0% basal, 100% maximal reference agonist; activation, % at 10 µM; actives 0.56% (n = 65,000); AID 567;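 active = activation above the screen-wide mean activation plus 3 SD, cut at about 19% in these data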;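 note: 0% = DMSO wells and 100% = 5-CT at EC100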
Target sequence (P08908 whole entry, looked up): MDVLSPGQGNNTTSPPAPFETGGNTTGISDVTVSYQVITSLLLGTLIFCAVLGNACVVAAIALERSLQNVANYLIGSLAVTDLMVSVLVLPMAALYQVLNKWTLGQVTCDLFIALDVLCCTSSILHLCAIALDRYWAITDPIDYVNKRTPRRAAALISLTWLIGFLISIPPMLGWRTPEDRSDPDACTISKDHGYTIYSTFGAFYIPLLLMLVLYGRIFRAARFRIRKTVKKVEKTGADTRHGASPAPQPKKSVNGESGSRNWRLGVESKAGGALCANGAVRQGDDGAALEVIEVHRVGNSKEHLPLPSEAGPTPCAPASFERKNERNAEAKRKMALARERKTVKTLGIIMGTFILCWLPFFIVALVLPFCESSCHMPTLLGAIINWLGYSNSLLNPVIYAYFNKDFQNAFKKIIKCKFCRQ
5HT1a antag – antagonists of human 5-HT1a serotonin receptor. inhibition, % at 10 µM. CHO 5-HT1a Ga15 NFAT-bla reporter, antagonist mode. actives 0.68% (n = 62,000). P08908;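 active = inhibition above the mean of all tested compounds plus 3 SD, cut at about 43% in these data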;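 note: receptor stimulated by 5-CT agonist at 100 nM near EC80; beta-lactamase reporter measured by ratiometric fluorescence of a cleavable substrate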
HTR1E antagonist – 5-HT1E (human) receptor antagonism; P28566; CHO 5-HT1E Ga15 NFAT-bla reporter, FRET, antagonist; inhibition, % at 6 µM; actives 0.99% (n = 65,000); AID 571;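 active = inhibition above a set limit, the mean inhibition across every tested compound plus 3 SD, cut at about 29% in these data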;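 note: signal is the 460 over 535 nm emission ratio of beta-lactamase substrate; 0% = agonist plus DMSO wells and 100% = wells without agonist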
Starred values were filed as active, the others as inactive; nt = no result shown. Hits are enriched below; roughly 2.9% of the tested compounds scored in any of these assays.

SMILES	HEK293 NFkB inh	SK-BR-3 tox 24h	HTR1E agonist	HTR1A agonist	5HT1a antag	HTR1E antagonist
COC(=O)c1ccc(NC(=O)CCn2cccc2)cc1	3	nt	9.6*	-2	4	-6
Cc1ccc(O)c(-c2cc(-c3ccccc3C)[nH]n2)c1	-4	82	2	-1	44*	-1
COCCCNC(=O)c1c(N)n(/N=C/c2cccnc2)c2nc3ccccc3nc12	nt	76	0	7	nt	-1
O=C(NCC(c1cccnc1)N1CCN(c2ccc(F)cc2)CC1)c1ccc(F)cc1 (stereo not drawn)	20	86	0	-2	0	3
C=CCc1ccccc1OCCCCN1CCCC1	-6	92	10*	2	20	7
CN1CCN(CCCC(=O)c2ccc(F)cc2)CC1	-2	88	0	0	-1	-6
Cc1cccc(NC(=O)Nc2cccc(C#N)c2)n1	17	nt	0	0	27	-6
O=c1[nH]cnc2c1cnn2Cc1ccccc1	nt	89	0	6	nt	-1
C=CCn1c(N)c(C(=O)OC(C)(C)C)c2nc3ccccc3nc21	nt	96	2	4	nt	12
O=C(CCN1CCc2ccccc2C1)Nc1ccc(F)cc1	17	85	0	0	20	8
Cn1cc(/C=N/n2cnc3scc(-c4ccccc4)c3c2=O)c2ccccc21	39	nt	-1	3	10	30*
O=C(OCCn1cncn1)c1cc2ccccc2oc1=O	11	83	0	-3	-7	-1
CN(c1cc(=O)n2ccccc2n1)C1CCCCC1	17	87	-1	30*	-2	16
O=C(CCN1CCN(c2ccccc2F)CC1)Nc1ccc2c(c1)OCO2	6	91	0	8	84*	0
Cc1ccc(S(=O)(=O)N(C)CCCC(=O)n2nc(C)cc2C)cc1	12	87	0	1	-10	-5
CCCC(=O)Nc1cnc(NC(=O)c2cccc(F)c2)cc1C	-28	nt	0	-1	-1	7
CCN(CC)c1nc(Nc2ccc(Cl)cc2)nc(OCC#N)n1	20	nt	0	1	31	33*
O=C1CC(NCc2ccccc2F)C(=O)N1c1ccccc1 (stereo not drawn)	1	39*	0	-1	0	-1
Cc1ccc(CCNC(=O)c2coc3nc4ccccc4nc23)cc1	-2	nt	13*	3	-17	-3
CCOC(=O)c1ccc(N=c2sc(C(=O)OC)cc(=O)n2CCCN2CCOCC2)cc1	10	nt	-2	0	32	40*
C=C(C)COc1ccc(-c2[nH]ncc2-c2ccc(OC)c(OC)c2)c(O)c1	58*	121	1	0	40	37*
CCC(=O)Nc1cc(C)c(NC(=O)c2ccccc2OC)cn1	11	94	14*	-2	-16	-2
CC(=O)C(Sc1nc(-c2ccc(F)cc2)nc2c1c(=O)n(C)c(=O)n2C)C(C)=O	10	nt	-1	2	6	97*
NC(=O)c1oc2ccccc2c1NC(=O)c1ccco1	-1	nt	0	-1	10	7
CCOc1ccccc1NC(=O)c1c(NC(=O)CNCc2ccco2)sc2c1CCC2	0	98	-1	-1	4	5
SMILES	HEK293 NFkB inh	SK-BR-3 tox 24h	HTR1E agonist	HTR1A agonist	5HT1a antag	HTR1E antagonist
CCC(C)(C)n1nnnc1CN(Cc1cccs1)Cc1cc2cc(OC)ccc2[nH]c1=O	-2	58	1	12	10	-5
O=C(Cc1ccccc1)Nc1ccc2oc(-c3cccnc3)nc2c1	4	82	-2	-1	6	12
CCn1c(=O)cc(C(=O)OC)sc1=Nc1ccc(F)c(F)c1	19	nt	1	0	6	38*
CCCCN(C)C(=O)c1sc2ncn(CC)c(=O)c2c1C	12	112	0	0	1	-6
CCOc1cc(CN2CCSCC2)ccc1O	-1	83	0	-1	-2	-5
O=C(CSc1ccc2nnc(-c3ccccn3)n2n1)Nc1ccc2c(c1)OCO2	-3	nt	0	-2	-3	4
CCCCC(c1nnnn1CC1CCCO1)N1CCN(c2cccc(C)c2C)CC1 (stereo not drawn)	7	nt	38*	1	38	3
CCOC(=O)C1CCN(C(=O)c2sc3nc(-c4ccc(F)cc4)cn3c2C)CC1	5	nt	1	-1	-7	16
CC(NC(=O)Nc1nnc(C(F)(F)F)s1)(C(F)(F)F)C(F)(F)F	nt	105	0	3	nt	54*
COc1cc2c(C(=O)NCCCN3CCN(c4cccc(Cl)c4)CC3)cn(C)c(=O)c2cc1OC	32	70	16*	12	5	12
COc1ccc(-n2nnnc2-c2cccc(OC)c2)cc1	21	127	-1	-2	20	35*
CCOc1ccc(-c2noc(CCC(=O)O)n2)cc1	37	nt	1	-3	-6	-7
CC(=O)Nc1cc(OC(C)=O)c2nonc2c1OC(C)=O	-2	2.2*	1	7	78*	103*
Cc1ccccc1-c1nc(CN2CCCC(C(=O)NCCCN3CCOCC3)C2)c(C)o1 (stereo not drawn)	-5	nt	1	-2	-4	0
Cc1c(CCC#N)c(N2CCCCC2)n2c(nc3ccccc32)c1C#N	nt	76	0	-1	nt	5
Cc1ccc(CNC(=O)C2C3C=CC(C3)C2C(=O)O)cc1 (stereo not drawn)	5	84	0	-2	-9	-8
COc1ccc(OC)c(S(=O)(=O)N2c3cc(F)ccc3CCC2C)c1 (stereo not drawn)	10	80	0	0	10	-7
COc1cccc(C(=O)Nc2ccc(C)cc2)c1	-44	102	1	164*	4	-1
CCn1c(N2CCN(CC(=O)c3ccc(OC)cc3)CC2)nc2ccccc21	19	90	18*	4	-9	-6
CC1(C)Cc2cccc(OCC(O)CN3CCN(c4ccccn4)CC3)c2O1 (stereo not drawn)	3	nt	0	21*	11	-4
Cc1cc(NC(=O)CS(=O)(=O)c2cn(Cc3ccccc3Cl)c3ccccc23)no1	15	34*	-1	-1	23	8
O=S(=O)(c1ccc(S(=O)(=O)N2CCCC2)cc1)N1CCCCCC1	11	70	0	0	-11	14
CC(CCc1ccccc1)NC(=O)CSc1nc(N)cc(N)n1 (stereo not drawn)	7	nt	58*	1	3	-5
